Calls of active or inactive are those of the source. No cut-off for these calls is given here.
Key:
[1] = target: Cyclin-dependent kinase 5 (Homo sapiens) (UniProt Q00535); assay: Inhibition of CDK5 in human MV4-11 cells assessed as increase in p27KIP1 level at 5 to 10 uM measured after 24 hrs incubation by Western blot analysis; type: cell-based
How it was run: (§1)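 Cells treated for 24 h; lysates immunoblotted for pAkt (S473), pRB (S780), cyclin D1, p27KIP1, and cleaved caspase 3 and 7 (MOLM-13); at least two independent repeats.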

[2] = target: Cyclin-dependent kinase 5 (Homo sapiens) (UniProt Q00535); assay: Inhibition of CDK5 in human MOLM13 cells assessed as increase in p27KIP1 level at 5 to 10 uM measured after 24 hrs incubation by Western blot analysis; type: cell-based; how it was run: as §1
[3] = target: Cyclin-dependent kinase 5 (Homo sapiens) (UniProt Q00535); assay: Inhibition of CDK5 in human MV4-11 cells assessed as decrease in cyclin D1 level at 5 to 10 uM measured after 24 hrs incubation by Western blot analysis; type: cell-based; how it was run: as §1
[4] = target: Cyclin-dependent kinase 5 (Homo sapiens) (UniProt Q00535); assay: Inhibition of CDK5 in human MOLM13 cells assessed as decrease in cyclin D1 level at 5 to 10 uM measured after 24 hrs incubation by Western blot analysis; type: cell-based; how it was run: as §1
[5] = target: CDK2/Cyclin A2 (Homo sapiens) (UniProt P24941+P20248); assay: Inhibition of recombinant full length N-terminal GST tagged human CDK2/CyclinA expressed in baculovirus infected sf9 cells using histone H1 as substrate at 10 uM measured after 30 mins in presence of ATP by ADP-Glo kinase assay relative to control
CDK2/Cyclin A2 = CDK2/Cyclin A2 (Homo sapiens, UniProt P24941); assay: Inhibition of recombinant full length N-terminal GST tagged human CDK2/CyclinA expressed in baculovirus infected sf9 cells using histone H1 as substrate measured after 30 mins in presence of ATP by ADP-Glo kinase assay
How it was run: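 CDK2/cyclin A kinase inhibition; Ki values from the average of at least two experiments.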

[6] = target: Cyclin-dependent kinase 5/CDK5 activator 1 (Homo sapiens, UniProt Q00535); assay: Inhibition of recombinant full length N-terminal GST tagged human CDK5/p25 expressed in baculovirus infected sf9 cells using histone H1 as substrate measured after 60 mins in presence of ATP by ADP-Glo kinase assay; type: cell-based
[7] = target: Cyclin-dependent kinase 1/cyclin B1 (Homo sapiens, UniProt P06493); assay: Inhibition of CDK1/CyclinB1 (unknown origin) using histone H1 (GGGPATPKKAKKL) as substrate incubated for 80 mins in presence of ATP by ADP-Glo kinase assay; type: protein-complex assay
[8] = target: Cyclin-dependent kinase 4/cyclin D1 (Homo sapiens, UniProt P11802); assay: Inhibition of human recombinant N-terminal GST-tagged CDK4 (S4-E303 residues)/Cyclin D1 (Q4-I295 residues) expressed in sf9 cells using RB-CTF as substrate incubated for 90 mins in presence of ATP by ADP-Glo kinase assay
CDK6/cyclin D3 = CDK6/cyclin D3 (Homo sapiens, UniProt Q00534); assay: Inhibition of human recombinant N-terminal GST-tagged CDK6 (M1-A326 residues) and His6 tagged Cyclin D3 (M1-L292 residues) expressed in sf9 cells using histone H1 (GGGPATPKKAKKL) as substrate incubated for 60 mins in presence of ATP by ADP-Glo kinase assay
CDK9/cyclin T1 = CDK9/cyclin T1 (Homo sapiens, UniProt P50750); assay: Inhibition of human recombinant full length N-terminal GST His6 fused CDK9 (M1 to F372 residues/ N-terminal His6 tagged Cyclin T1 (M1 to K726 residues) expressed in sf9 cells using RBER-IRStide as substrate incubated for 90 mins in presence of ATP by ADP-Glo kinase assay
CDK7/Cyclin H/MNAT1 = CDK7/Cyclin H/MNAT1 (Homo sapiens, UniProt P50613); assay: Inhibition of CDK7/cyclinH/MAT1 (unknown origin) using RBER-IRStide as substrate incubated for 120 mins in presence of ATP by ADP-Glo kinase assay; type: protein-complex assay
MV4-11 = assay: Antiproliferative activity against human MV4-11 cells assessed as growth inhibition measured after 72 hrs by resazurin assay; type: functional; conditions: MV4-11, 72 h
How it was run: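 Leukemia cells exposed to compound for 72 h; viability read by resazurin reduction. GI50 (concentration giving 50% inhibition of proliferation) reported as mean ± SD of three independent experiments.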

[9] = target: Receptor-type tyrosine-protein kinase FLT3 (Homo sapiens, UniProt P36888, ITD); assay: Inhibition of human recombinant full length GST-fused/His-tagged FLT3 ITD mutant expressed in Sf9 cells using poly (Glu,Tyr) as substrate incubated for 80 mins in presence of ATP by ADP-Glo kinase assay
MOLM-13 [10] = assay: Induction of apoptosis in human MOLM13 cells assessed as early apoptotic cells at 2.5 uM measured after 24 hrs by Annexin V-FITC/PI staining based flow cytometry (reference value: 3.38%); type: functional
MOLM-13 [11] = assay: Induction of apoptosis in human MOLM13 cells assessed as late apoptotic cells at 2.5 uM measured after 24 hrs by Annexin V-FITC/PI staining based flow cytometry (reference value: 1.94%); type: functional
MOLM-13 [12] = assay: Induction of apoptosis in human MOLM13 cells assessed as early apoptotic cells at 10 uM measured after 24 hrs by Annexin V-FITC/PI staining based flow cytometry (reference value: 3.38%); type: functional
[13] = target: Cyclin-dependent kinase 5 (Homo sapiens) (UniProt Q00535); assay: Inhibition of CDK5 in human MOLM13 cells assessed as increase in caspase3/7 activity at 2.5 to 10 uM measured after 24 hrs by caspase-3/7 glo assay; type: cell-based
How it was run: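 MOLM-13 cells treated 24 h; caspase-3/7 activity measured with […]; at least two independent experiments, values given as mean.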

[14] = target: Cyclin-dependent kinase 5 (Homo sapiens) (UniProt Q00535); assay: Inhibition of CDK5 in human MV4-11 cells assessed as decrease in phosphorylated Akt protein level at 5 to 10 uM measured after 24 hrs incubation by Western blot analysis; type: cell-based; how it was run: as §1
[15] = target: Cyclin-dependent kinase 5 (Homo sapiens) (UniProt Q00535); assay: Inhibition of CDK5 in human MV4-11 cells assessed as decrease in phosphorylated RB protein level at 5 to 10 uM measured after 24 hrs incubation by Western blot analysis; type: cell-based; how it was run: as §1
[16] = target: Cyclin-dependent kinase 5 (Homo sapiens) (UniProt Q00535); assay: Inhibition of CDK5 in human MV4-11 cells assessed as decrease in FAK phosphorylation at S732 measured after 24 hrs by Western blot analysis; type: cell-based
How it was run: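 MV4-11 AML cells incubated 24 h with compound across a concentration series; cellular CDK5 activity followed by Western blot of FAK phosphorylation at Ser732.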

[17] = target: Cyclin-dependent kinase 5 (Homo sapiens) (UniProt Q00535); assay: Inhibition of CDK5 in human MOLM13 cells assessed as increase in cleaved caspase 3 level at 5 to 10 uM measured after 24 hrs by western blot analysis; type: cell-based; how it was run: as §1
[18] = target: Cyclin-dependent kinase 5 (Homo sapiens) (UniProt Q00535); assay: Inhibition of CDK5 in human MOLM13 cells assessed as increase in cleaved caspase 7 level at 5 to 10 uM measured after 24 hrs by western blot analysis; type: cell-based; how it was run: as §1
[19] = target: Cyclin-dependent kinase 5 (Homo sapiens) (UniProt Q00535); assay: Inhibition of CDK5 in human MOLM13 cells assessed as decrease in p21CIP1 level at 5 to 10 uM measured after 24 hrs by western blot analysis; type: cell-based
MOLM-13 (Homo sapiens) = assay: Cell cycle arrest in human MOLM-13 cells assessed as accumulation at sub G1 phase at 10 uM measured after 24 hrs by propidium iodide staining based flow cytometry analysis

Chain of Cyclin-dependent kinase 5 (Homo sapiens) (Q00535 whole entry, looked up): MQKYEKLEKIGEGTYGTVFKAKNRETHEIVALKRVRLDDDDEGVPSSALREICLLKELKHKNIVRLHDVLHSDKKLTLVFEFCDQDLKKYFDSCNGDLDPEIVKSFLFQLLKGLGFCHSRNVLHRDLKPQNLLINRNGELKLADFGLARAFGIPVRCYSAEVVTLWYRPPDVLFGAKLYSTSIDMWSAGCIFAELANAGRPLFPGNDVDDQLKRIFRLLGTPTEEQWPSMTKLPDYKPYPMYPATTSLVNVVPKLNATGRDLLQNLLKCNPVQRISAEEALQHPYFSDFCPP
Chain of Receptor-type tyrosine-protein kinase FLT3 (P36888 whole entry, looked up, stated change not applied, the tested form may be a part): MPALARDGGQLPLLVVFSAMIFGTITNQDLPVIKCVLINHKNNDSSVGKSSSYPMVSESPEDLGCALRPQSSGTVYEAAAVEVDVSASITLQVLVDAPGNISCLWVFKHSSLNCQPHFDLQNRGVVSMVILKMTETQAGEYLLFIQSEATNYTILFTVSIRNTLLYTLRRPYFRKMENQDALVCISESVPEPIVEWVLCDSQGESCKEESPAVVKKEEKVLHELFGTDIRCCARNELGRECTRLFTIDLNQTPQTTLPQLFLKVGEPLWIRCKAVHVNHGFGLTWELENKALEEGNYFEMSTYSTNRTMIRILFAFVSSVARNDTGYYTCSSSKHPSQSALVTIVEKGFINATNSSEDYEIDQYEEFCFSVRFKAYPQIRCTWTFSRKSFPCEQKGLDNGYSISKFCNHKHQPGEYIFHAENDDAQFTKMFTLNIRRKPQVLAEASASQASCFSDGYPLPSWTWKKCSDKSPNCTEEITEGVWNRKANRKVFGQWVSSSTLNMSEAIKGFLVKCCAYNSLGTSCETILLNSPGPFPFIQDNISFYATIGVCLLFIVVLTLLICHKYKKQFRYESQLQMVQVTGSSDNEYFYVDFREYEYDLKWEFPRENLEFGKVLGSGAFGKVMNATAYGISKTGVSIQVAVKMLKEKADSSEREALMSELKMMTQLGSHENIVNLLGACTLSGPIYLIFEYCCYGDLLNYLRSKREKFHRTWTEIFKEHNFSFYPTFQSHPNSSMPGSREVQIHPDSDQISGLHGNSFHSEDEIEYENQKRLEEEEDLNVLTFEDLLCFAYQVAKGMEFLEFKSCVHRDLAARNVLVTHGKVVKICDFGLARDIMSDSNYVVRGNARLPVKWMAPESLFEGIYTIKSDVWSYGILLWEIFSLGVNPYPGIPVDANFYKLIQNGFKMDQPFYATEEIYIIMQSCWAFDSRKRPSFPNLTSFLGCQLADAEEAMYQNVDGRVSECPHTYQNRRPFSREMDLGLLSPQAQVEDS
Chain of CDK7/Cyclin H/MNAT1 (P51946 whole entry): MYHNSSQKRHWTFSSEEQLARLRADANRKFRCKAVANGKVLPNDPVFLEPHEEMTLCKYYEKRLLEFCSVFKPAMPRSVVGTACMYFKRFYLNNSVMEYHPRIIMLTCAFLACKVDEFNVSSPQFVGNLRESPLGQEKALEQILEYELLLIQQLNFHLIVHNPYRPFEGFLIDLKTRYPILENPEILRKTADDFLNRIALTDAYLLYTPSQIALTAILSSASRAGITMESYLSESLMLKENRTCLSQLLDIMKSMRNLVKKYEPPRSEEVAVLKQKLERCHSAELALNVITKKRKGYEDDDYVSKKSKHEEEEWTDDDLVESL
Chain of CDK7/Cyclin H/MNAT1 (P50613 whole entry): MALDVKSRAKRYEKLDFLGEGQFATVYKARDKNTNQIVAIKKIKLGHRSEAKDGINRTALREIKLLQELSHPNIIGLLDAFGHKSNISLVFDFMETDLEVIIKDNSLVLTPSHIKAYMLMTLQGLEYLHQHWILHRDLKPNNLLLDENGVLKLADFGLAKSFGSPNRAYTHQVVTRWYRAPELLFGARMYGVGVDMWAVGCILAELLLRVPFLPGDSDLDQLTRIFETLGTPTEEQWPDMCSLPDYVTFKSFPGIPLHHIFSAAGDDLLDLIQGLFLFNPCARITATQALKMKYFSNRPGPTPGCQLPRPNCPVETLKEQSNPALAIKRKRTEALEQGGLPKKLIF
Chain of CDK7/Cyclin H/MNAT1 (P51948 whole entry, further chain): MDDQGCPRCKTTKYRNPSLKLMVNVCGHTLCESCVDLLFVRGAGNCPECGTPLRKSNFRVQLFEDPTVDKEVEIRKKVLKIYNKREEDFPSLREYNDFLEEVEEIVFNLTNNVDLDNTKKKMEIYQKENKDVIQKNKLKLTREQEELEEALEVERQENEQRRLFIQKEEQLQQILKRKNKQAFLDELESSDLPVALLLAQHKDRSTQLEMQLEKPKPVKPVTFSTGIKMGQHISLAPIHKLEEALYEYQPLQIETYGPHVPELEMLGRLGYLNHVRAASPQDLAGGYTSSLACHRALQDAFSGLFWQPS
Chain of Cyclin-dependent kinase 5/CDK5 activator 1 (Q00535 whole entry): as the sequence (Q00535 whole entry, looked up) above
Chain of Cyclin-dependent kinase 5/CDK5 activator 1 (Q15078 whole entry, further chain): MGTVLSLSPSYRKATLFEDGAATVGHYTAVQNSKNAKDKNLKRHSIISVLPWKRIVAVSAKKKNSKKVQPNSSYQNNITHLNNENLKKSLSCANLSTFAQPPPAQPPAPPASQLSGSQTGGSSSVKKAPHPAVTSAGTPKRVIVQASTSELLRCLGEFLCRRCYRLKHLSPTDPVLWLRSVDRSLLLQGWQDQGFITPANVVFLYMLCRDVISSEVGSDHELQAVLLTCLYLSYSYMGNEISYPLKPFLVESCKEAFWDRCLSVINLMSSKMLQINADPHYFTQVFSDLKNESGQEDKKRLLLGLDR
Chain of CDK6/cyclin D3 (P30281 whole entry, the tested form may be a part): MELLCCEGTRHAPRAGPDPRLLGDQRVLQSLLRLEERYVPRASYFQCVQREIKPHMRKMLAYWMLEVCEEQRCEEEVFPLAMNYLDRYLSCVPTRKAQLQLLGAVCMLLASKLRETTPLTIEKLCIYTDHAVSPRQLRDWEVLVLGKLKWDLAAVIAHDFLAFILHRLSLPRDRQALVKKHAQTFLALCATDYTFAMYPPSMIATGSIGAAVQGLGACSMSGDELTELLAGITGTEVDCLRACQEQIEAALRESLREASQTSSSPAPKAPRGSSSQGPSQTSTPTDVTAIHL
Chain of CDK6/cyclin D3 (Q00534 whole entry, the tested form may be a part): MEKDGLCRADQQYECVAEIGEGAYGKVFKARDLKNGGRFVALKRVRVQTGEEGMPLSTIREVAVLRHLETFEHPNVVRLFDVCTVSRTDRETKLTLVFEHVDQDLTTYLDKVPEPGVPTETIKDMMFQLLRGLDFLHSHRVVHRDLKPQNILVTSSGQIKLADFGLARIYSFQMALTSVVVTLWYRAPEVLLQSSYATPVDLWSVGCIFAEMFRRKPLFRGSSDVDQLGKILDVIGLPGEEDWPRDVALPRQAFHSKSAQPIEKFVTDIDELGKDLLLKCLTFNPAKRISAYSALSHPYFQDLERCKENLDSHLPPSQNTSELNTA
Chain of CDK9/cyclin T1 (O60563 whole entry, the tested form may be a part): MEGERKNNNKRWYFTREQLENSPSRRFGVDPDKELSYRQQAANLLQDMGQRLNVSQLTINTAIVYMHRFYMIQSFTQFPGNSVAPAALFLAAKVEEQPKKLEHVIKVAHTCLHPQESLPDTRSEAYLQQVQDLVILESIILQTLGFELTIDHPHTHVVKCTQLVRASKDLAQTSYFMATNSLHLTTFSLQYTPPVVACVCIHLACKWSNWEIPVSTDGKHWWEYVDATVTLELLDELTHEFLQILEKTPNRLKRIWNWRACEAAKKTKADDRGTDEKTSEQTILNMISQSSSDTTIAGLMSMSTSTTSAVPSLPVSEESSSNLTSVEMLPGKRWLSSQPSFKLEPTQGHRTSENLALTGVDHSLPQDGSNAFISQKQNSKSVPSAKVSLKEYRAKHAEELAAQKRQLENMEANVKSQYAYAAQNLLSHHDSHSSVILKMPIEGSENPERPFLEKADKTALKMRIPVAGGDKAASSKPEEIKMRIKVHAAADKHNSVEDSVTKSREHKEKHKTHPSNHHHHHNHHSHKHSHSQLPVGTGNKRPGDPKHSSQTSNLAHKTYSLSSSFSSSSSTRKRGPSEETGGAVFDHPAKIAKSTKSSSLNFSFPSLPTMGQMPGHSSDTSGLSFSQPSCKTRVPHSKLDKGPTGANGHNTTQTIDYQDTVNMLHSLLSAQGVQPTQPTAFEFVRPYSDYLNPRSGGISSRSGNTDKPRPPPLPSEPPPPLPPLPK
Chain of CDK9/cyclin T1 (P50750 whole entry, the tested form may be a part): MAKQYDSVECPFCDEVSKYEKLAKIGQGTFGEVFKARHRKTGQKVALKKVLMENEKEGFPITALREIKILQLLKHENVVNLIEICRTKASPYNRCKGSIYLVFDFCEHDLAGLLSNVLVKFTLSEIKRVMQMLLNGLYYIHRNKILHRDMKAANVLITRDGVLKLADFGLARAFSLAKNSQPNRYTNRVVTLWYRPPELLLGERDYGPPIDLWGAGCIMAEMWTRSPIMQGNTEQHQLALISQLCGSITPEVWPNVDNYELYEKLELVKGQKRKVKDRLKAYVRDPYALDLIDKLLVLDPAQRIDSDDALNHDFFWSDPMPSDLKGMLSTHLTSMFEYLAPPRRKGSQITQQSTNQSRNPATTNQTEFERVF

| SMILES | Activity [1] | Activity [2] | inhibition [3] | inhibition [4] | inhibition [5] [%] | Ki (CDK2/Cyclin A2) [nM] | Ki [6] [nM] | Ki [7] [nM] | Ki [8] [nM] | Ki (CDK6/cyclin D3) [nM] | Ki (CDK9/cyclin T1) [nM] | Ki (CDK7/Cyclin H/MNAT1) [nM] | GI50 (MV4-11) [nM] | IC50 [9] [nM] | Activity (MOLM-13 [10]) [%] | Activity (MOLM-13 [11]) [%] | Activity (MOLM-13 [12]) [%] | Activity [13] | inhibition [14] | inhibition [15] | also measured |
| --- | --- | --- | --- | --- | --- | --- | --- | --- | --- | --- | --- | --- | --- | --- | --- | --- | --- | --- | --- | --- | --- |
| Cc1cccc(Nc2ncc3c(n2)CCCC3)c1 | Active | Active | Active | Active | 72 | 3320 | 800 | 2360 | > 5000 | > 5000 | > 5000 | > 5000 | 3290 | > 10000 | 8.31 | 2.68 | 30.11 | Active | Active | Active | inhibition [16]: Dose-dependent effect; Activity [17]: Active; Activity [18]: Active; inhibition [19]: Active; Activity (MOLM-13 (Homo sapiens)): Active |
| NS(=O)(=O)c1cccc(Nc2ncc3c(n2)CCCC3)c1 | Active | Active | Active | Active | 95 | 270 | 160 | 2610 | > 5000 | 3010 | 1000 | > 5000 | 2550 | 1480 | 10.05 | 3.43 | 18.34 | Active | Active | Active | inhibition [16]: Dose-dependent effect; Activity [17]: Active; Activity [18]: Active; inhibition [19]: Active; Activity (MOLM-13 (Homo sapiens)): Active |

Source: ChEMBL document CHEMBL4396883, “Discovery of CDK5 Inhibitors through Structure-Guided Approach” (ACS Med Chem Lett, 2019)
